Values after ≈ are worked out from the molar mass of the structure shown. Active and inactive are the calls of the source. The rule behind the calls is not given here.
Key:
SK-OV-3 = test: Cytotoxicity against human SKOV3 cells up to 32 uM by neutral red method; type: cell-based
How it was run: (§1)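 Neutral red uptake cytotoxicity, top concentration 32 μM.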

Trichophyton rubrum [1] = test: Antifungal activity against Trichophyton rubrum ATCC 10218 by CLSI method; type: functional, organism-based
How it was run: (§2)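 Growth scraped from 1- to 6-week-old potato dextrose slants and filtered through Miracloth. Diluted in 5% Alamar blue-RPMI 1640 (MOPS pH 7.0) to 2.7 × 10⁴ CFU/ml. Eleven twofold dilutions in duplicate. Fluorescence at 544 nm excitation/590 nm emission read before and after 35°C, 5 days. IC50 fitted from percent growth. MIC taken as no detectable growth; MFC from clear or blue wells plated on PD agar.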

Candida albicans [2] = test: Antifungal activity against Candida albicans ATCC 90028 after 48 hrs by CLSI method; type: functional, organism-based; conditions: ATCC 90028, 48 h
How it was run: (§3)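 CLSI broth microdilution. Colonies from 24–72 h SD agar suspended in saline and sized by OD630 standard curve. Inoculum 1.5 × 10³ CFU/ml (final) in RPMI 1640 (0.2% dextrose, 0.03% glutamine, 0.165 M MOPS, pH 7.0). Twofold dilutions (11 levels) from 20% DMSO-saline, in duplicate. 35°C for 48 h, OD530 read before and after. IC50 fitted from % growth. MIC: no detectable growth. MFC: subculture onto SD agar.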

[3] = test system: Trichophyton mentagrophytes; test: Antifungal activity against Trichophyton mentagrophytes ATCC 9533 by CLSI method; type: functional, organism-based; how it was run: as §2
Candida albicans [4] = test: Antifungal activity against Candida albicans ATCC 14053 after 48 hrs by CLSI method; type: functional, organism-based; conditions: ATCC 14053, 48 h; how it was run: as §3
Candida albicans [5] = test: Antifungal activity against Candida albicans ATCC 60193 at 178.3 uM after 48 hrs by CLSI method; type: functional, organism-based
How it was run: (§4)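 Candida inocula came from 24–72-h SD agar colonies suspended in saline. They were diluted by OD630 standard curve into RPMI 1640 (0.2% dextrose, 0.03% glutamine, 0.165 M MOPS, pH 7.0) to 1.5 × 10³ CFU/ml. Compounds were run as 11 twofold dilutions in 20% DMSO-saline, in duplicate, at 35°C for 48 h, with OD530 read before and after. Percent growth at the top concentration, IC50, MIC, and MFC (SD agar plating) were derived.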

Cryptococcus neoformans [6] = test: Antifungal activity against Cryptococcus neoformans ATCC 66031 after 72 hrs by CLSI method; type: functional, organism-based; conditions: ATCC 66031, 72 h
How it was run: (§5)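 SD broth replaced RPMI because growth in RPMI was poor; other CLSI conditions were kept. Inoculum was 1.5 × 10³ CFU/ml from colonies on SD agar, checked by plating. Twofold serial dilutions (11 concentrations) in 20% DMSO-saline were tested in duplicate. OD530 was read before and after incubation at 35°C for 72 h. Percent growth gave IC50; the MIC is the lowest concentration with no detectable growth.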

Nakaseomyces glabratus = test: Antifungal activity against Candida glabrata ATCC 90030 at 178.3 uM after 48 hrs by CLSI method; type: functional, organism-based; how it was run: as §4
Cryptococcus neoformans [7] = test: Antifungal activity against Cryptococcus neoformans ATCC 66031 at 178.3 uM after 72 hrs by CLSI method; type: functional, organism-based; how it was run: as §5
LLC-PK1 = test: Cytotoxicity against pig LLC-PK1 cells up to 32 uM by neutral red method; type: cell-based, Sus scrofa; how it was run: as §1
Cryptococcus neoformans [8] = test: Antifungal activity against Cryptococcus neoformans ATCC 90113 at 178.3 uM after 72 hrs by CLSI method; type: functional, organism-based; how it was run: as §5
Candida albicans [9] = test: Antifungal activity against Candida albicans ATCC 60193 after 48 hrs by CLSI method; type: functional, organism-based; conditions: ATCC 60193, 48 h; how it was run: as §3
Aspergillus flavus = test: Antifungal activity against Aspergillus flavus ATCC 204304 at 178.3 uM after 48 hrs by CLSI method; type: functional, organism-based
Pichia kudriavzevii = test: Antifungal activity against Candida krusei ATCC 6258 after 48 hrs by CLSI method; type: functional, organism-based; conditions: ATCC 6258, 48 h; how it was run: as §4
Candida tropicalis [10] = test: Antifungal activity against Candida tropicalis ATCC 750 after 48 hrs by CLSI method; type: functional, organism-based; conditions: ATCC 750, 48 h
How it was run: (§6)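 Yeast suspensions made from 3-5 colonies off 24-72 h SD agar plates in saline. They were diluted by OD630 standard curve in RPMI 1640 (0.2% dextrose, 0.03% glutamine, 0.165 M MOPS, pH 7.0) to 1.5 × 10³ CFU/ml. Twofold dilutions (11 concentrations, 20% DMSO-saline) run in duplicate. OD530 read before and after 35°C, 48 h. Line values are top test concentrations; no-growth endpoints give MIC/MFC.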

Trichophyton rubrum [11] = test: Antifungal activity against Trichophyton rubrum ATCC MYA-4438 at 178.3 uM after 5 days by CLSI method; type: functional, organism-based
Candida albicans [12] = test: Antifungal activity against Candida albicans ATCC 200955 at 178.3 uM after 48 hrs by CLSI method; type: functional, organism-based; how it was run: as §4
Mus musculus = test: Toxicity in mouse up to 34 umol/kg/day, ip for 3 days; type: organism-based; conditions: in vivo, 72 h
Candida albicans [13] = test: Antifungal activity against Fluconazole resistant Candida albicans isolate 17 at 178.3 uM after 48 hrs by CLSI method; type: functional, organism-based
How it was run: (§7)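 Candida in CLSI broth microdilution. Saline colony suspension set to 1.5 × 10³ CFU/ml (final) in MOPS-buffered RPMI 1640, pH 7.0. Test agent given as twofold serial dilutions in 20% DMSO-saline, duplicate wells. 35°C for 48 h. Growth read as OD530 before and after incubation. Percent inhibition scored at the highest test concentration.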

Candida albicans [14] = test: Antifungal activity against Fluconazole resistant Candida albicans clinical isolate 17 after 48 hrs by CLSI method; type: functional, organism-based; how it was run: as §3
[15] = test system: Trichophyton mentagrophytes; test: Antifungal activity against Trichophyton mentagrophytes ATCC MYA-4439 by CLSI method; type: functional, organism-based; how it was run: as §2
Candida albicans [16] = test: Antifungal activity against Candida albicans ATCC 32354 after 48 hrs by CLSI method; type: functional, organism-based; conditions: ATCC 32354, 48 h; how it was run: as §3
Aspergillus fumigatus [17] = test: Antifungal activity against Aspergillus fumigatus ATCC 90906 at 178.3 uM after 48 hrs by CLSI method; type: functional, organism-based
Vero = test: Cytotoxicity against African green monkey Vero cells up to 32 uM by neutral red method; type: cell-based; conditions: chlorocebus sabaeus; how it was run: as §1
Aspergillus niger = test: Antifungal activity against Aspergillus niger ATCC 16404 at 178.3 uM after 48 hrs by CLSI method; type: functional, organism-based
Candida parapsilosis [18] = test: Antifungal activity against Candida parapsilosis ATCC 22019 at 178.3 uM after 48 hrs by CLSI method; type: functional, organism-based; how it was run: as §6
SK-MEL = test: Cytotoxicity against human SK-MEL cells up to 32 uM by neutral red method; type: cell-based; how it was run: as §1
Aspergillus fumigatus [19] = test: Antifungal activity against Aspergillus fumigatus ATCC 204305 at 178.3 uM after 48 hrs by CLSI method; type: functional, organism-based
BT-549 = test: Cytotoxicity against human BT549 cells up to 32 uM by neutral red method; type: cell-based; how it was run: as §1
Candida albicans [20] = test: Antifungal activity against Fluconazole resistant Candida albicans isolate 1 at 178.3 uM after 48 hrs by CLSI method; type: functional, organism-based; how it was run: as §7
Candida albicans [21] = test: Antifungal activity against Fluconazole resistant Candida albicans clinical isolate 1 after 48 hrs by CLSI method; type: functional, organism-based; how it was run: as §3
Candida tropicalis [22] = test: Antifungal activity against Candida tropicalis ATCC 750 at 178.3 uM after 48 hrs by CLSI method; type: functional, organism-based; how it was run: as §6
Candida albicans [23] = test: Antifungal activity against Candida albicans ATCC 200955 after 48 hrs by CLSI method; type: functional, organism-based; conditions: ATCC 200955, 48 h; how it was run: as §3
Aspergillus fumigatus [24] = test: Antifungal activity against Aspergillus fumigatus ATCC 204305 after 48 h by CLSI method; conditions: ATCC 204305, 48 h
Trichophyton rubrum [25] = test: Antifungal activity against Trichophyton rubrum ATCC MYA-4438 by CLSI method; type: functional, organism-based; how it was run: as §2
Candida albicans [26] = test: Antifungal activity against Candida albicans ATCC 32354 at 178.3 uM after 48 hrs by CLSI method; type: functional, organism-based; how it was run: as §4
KB = test: Cytotoxicity against human KB cells up to 32 uM by neutral red method; type: cell-based; how it was run: as §1
Candida parapsilosis [27] = test: Antifungal activity against Candida parapsilosis ATCC 22019 after 48 hrs by CLSI method; type: functional, organism-based; conditions: Lodderomyces parapsilosis, ATCC 22019, 48 h; how it was run: as §6

SMILES: CCCCCCCCCCCC#CCCCCC(=O)O [6-OCTADECYNOIC ACID]
- Activity (SK-OV-3): Non-toxic
- IC50 (Trichophyton rubrum [1]): 2700 nM
- MFC (Trichophyton rubrum [1]): 11.1 µM (≈ 3.11 µg/mL)
- MIC (Trichophyton rubrum [1]): 5.6 µM (≈ 1.57 µg/mL)
- IC50 (Candida albicans [2]): 2000 nM
- MFC (Candida albicans [2]): 11.1 µM (≈ 3.11 µg/mL)
- MIC (Candida albicans [2]): 2.8 µM (≈ 0.785 µg/mL)
- IC50 [3]: 1300 nM
- MFC [3]: 2.8 µM (≈ 0.785 µg/mL)
- MIC [3]: 2.1 µM (≈ 0.589 µg/mL)
- IC50 (Candida albicans [4]): 1000 nM
- MFC (Candida albicans [4]): 5.6 µM (≈ 1.57 µg/mL)
- MIC (Candida albicans [4]): 2.8 µM (≈ 0.785 µg/mL)
- Activity (Candida albicans [5]): inactive
- IC50 (Cryptococcus neoformans [6]): 1400 nM
- Activity (Nakaseomyces glabratus): inactive
- Activity (Cryptococcus neoformans [7]): inactive
- Activity (LLC-PK1): Non-toxic
- Activity (Cryptococcus neoformans [8]): inactive
- IC50 (Candida albicans [9]): 3000 nM
- MIC (Candida albicans [9]): 5.6 µM (≈ 1.57 µg/mL)
- Activity (Aspergillus flavus): inactive
- IC50 (Pichia kudriavzevii): 3400 nM
- MIC (Pichia kudriavzevii): 5.6 µM (≈ 1.57 µg/mL)
- IC50 (Candida tropicalis [10]): 6300 nM
- MIC (Candida tropicalis [10]): 111 µM (≈ 31.2 µg/mL)
- Activity (Trichophyton rubrum [11]): inactive
- Activity (Candida albicans [12]): inactive
- Activity (Mus musculus): Non-toxic
- Activity (Candida albicans [13]): inactive
- IC50 (Candida albicans [14]): 3600 nM
- MIC (Candida albicans [14]): 16.7 µM (≈ 4.68 µg/mL)
- IC50 [15]: 1200 nM
- MFC [15]: 2.8 µM (≈ 0.785 µg/mL)
- MIC [15]: 2.8 µM (≈ 0.785 µg/mL)
- IC50 (Candida albicans [16]): 4000 nM
- MIC (Candida albicans [16]): 27.9 µM (≈ 7.82 µg/mL)
- Activity (Aspergillus fumigatus [17]): inactive
- Activity (Vero): Non-toxic
- Activity (Aspergillus niger): inactive
- Activity (Candida parapsilosis [18]): inactive
- Activity (SK-MEL): Non-toxic
- Activity (Aspergillus fumigatus [19]): inactive
- Activity (BT-549): Non-toxic
- Activity (Candida albicans [20]): inactive
- IC50 (Candida albicans [21]): 4200 nM
- MIC (Candida albicans [21]): 13.9 µM (≈ 3.9 µg/mL)
- Activity (Candida tropicalis [22]): inactive
- IC50 (Candida albicans [23]): 1900 nM
- MIC (Candida albicans [23]): 11.1 µM (≈ 3.11 µg/mL)
- IC50 (Aspergillus fumigatus [24]): 18700 nM
- MIC (Aspergillus fumigatus [24]): 178 µM (≈ 50 µg/mL)
- IC50 (Trichophyton rubrum [25]): 1800 nM
- MIC (Trichophyton rubrum [25]): 5.6 µM (≈ 1.57 µg/mL)
- Activity (Candida albicans [26]): inactive
- Activity (KB): Non-toxic

SMILES: OC(Cn1cncn1)(Cn1cncn1)c1ccc(F)cc1F [FLUCONAZOLE]
- IC50 (Trichophyton rubrum [1]): 1800 nM
- MFC (Trichophyton rubrum [1]): 163 µM (≈ 50 µg/mL)
- MIC (Trichophyton rubrum [1]): 1.9 µM (≈ 0.582 µg/mL)
- IC50 (Candida albicans [2]): 800 nM
- MIC (Candida albicans [2]): 6.4 µM (≈ 1.96 µg/mL)
- IC50 [3]: 29500 nM
- MIC [3]: 61.2 µM (≈ 18.7 µg/mL)
- IC50 (Candida albicans [4]): 500 nM
- MIC (Candida albicans [4]): 1.3 µM (≈ 0.398 µg/mL)
- IC50 (Candida albicans [9]): 400 nM
- MIC (Candida albicans [9]): 0.6 µM (≈ 0.184 µg/mL)
- IC50 (Pichia kudriavzevii): 126000 nM
- MIC (Pichia kudriavzevii): 163 µM (≈ 50 µg/mL)
- IC50 (Candida tropicalis [10]): 4300 nM
- MIC (Candida tropicalis [10]): 15.3 µM (≈ 4.69 µg/mL)
- IC50 (Candida parapsilosis [27]): 3400 nM
- MIC (Candida parapsilosis [27]): 10.2 µM (≈ 3.12 µg/mL)
- IC50 (Candida albicans [14]): 163000 nM
- IC50 (Candida albicans [16]): 800 nM
- MIC (Candida albicans [16]): 5.7 µM (≈ 1.75 µg/mL)
- IC50 (Candida albicans [21]): 800 nM
- MIC (Candida albicans [21]): 5.1 µM (≈ 1.56 µg/mL)
- IC50 (Candida albicans [23]): 400 nM
- MIC (Candida albicans [23]): 1.3 µM (≈ 0.398 µg/mL)
- IC50 (Trichophyton rubrum [25]): 2700 nM
- MIC (Trichophyton rubrum [25]): 6.4 µM (≈ 1.96 µg/mL)

From ChEMBL document CHEMBL1275449, “Potent in vitro antifungal activities of naturally occurring acetylenic acids” (Antimicrob Agents Chemother, 2008)
